≈ marks a conversion by molar mass, not a printed value.
Legend:
Format in all cases: functional
[1] = test system: Staphylococcus aureus; assay: Antibacterial activity against Staphylococcus aureus ATCC 25923 at 100 ug/ml after 24 hrs by agar well diffusion method; settings: ATCC 25923, 24 h, read-out: IZ
Outline: (§1)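 Agar well diffusion on Mueller Hinton agar (20 mL per dish), seeded homogeneously with liquid bacterial culture by spread plating. Samples loaded directly into wells, dimethylformamide as solvent control, ampicillin as reference drug. Plates incubated at 37 °C for 24 h. All determinations done in triplicate.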

[2] = test system: Bacillus subtilis; assay: Antibacterial activity against Bacillus subtilis ATCC 6633 at 100 ug/ml after 24 hrs by agar well diffusion method; settings: ATCC 6633, 24 h, read-out: IZ; outline: as §1
[3] = test system: Escherichia coli; assay: Antibacterial activity against Escherichia coli ATCC 35218 at 100 ug/ml after 24 hrs by agar well diffusion method; settings: ATCC 35218, 24 h, read-out: IZ; outline: as §1
[4] = test system: Pseudomonas aeruginosa; assay: Antibacterial activity against Pseudomonas aeruginosa ATCC 10145 at 100 ug/ml after 24 hrs by agar well diffusion method; settings: ATCC 10145, 24 h, read-out: IZ; outline: as §1
[5] = test system: Candida albicans; assay: Antifungal activity against Candida albicans at 100 ug/ml after 72 hrs by agar well diffusion method; settings: read-out: IZ
Outline: (§2)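 Fungi grown on Potato Dextrose Agar (20 mL per dish), seeded homogeneously with liquid culture by spread plating. Samples loaded directly into agar wells, with dimethylformamide as solvent control and clotrimazole as reference drug. Plates incubated at 25 °C for 72 h, triplicate determinations.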

[6] = test system: Aspergillus fumigatus; assay: Antifungal activity against Aspergillus fumigatus at 100 ug/ml after 72 hrs by agar well diffusion method; settings: read-out: IZ; outline: as §2
[7] = test system: Staphylococcus aureus; assay: Antibacterial activity against Staphylococcus aureus ATCC 25923 after 24 hrs by agar well diffusion method; settings: ATCC 25923, 24 h; outline: as §1
[8] = test system: Bacillus subtilis; assay: Antibacterial activity against Bacillus subtilis ATCC 6633 after 24 hrs by agar well diffusion method; settings: ATCC 6633, 24 h; outline: as §1
[9] = test system: Escherichia coli; assay: Antibacterial activity against Escherichia coli ATCC 35218 after 24 hrs by agar well diffusion method; settings: ATCC 35218, 24 h; outline: as §1
[10] = test system: Pseudomonas aeruginosa; assay: Antibacterial activity against Pseudomonas aeruginosa ATCC 10145 after 24 hrs by agar well diffusion method; settings: ATCC 10145, 24 h; outline: as §1
[11] = test system: Candida albicans; assay: Antifungal activity against Candida albicans after 72 hrs by agar well diffusion method; outline: as §2
[12] = test system: Aspergillus fumigatus; assay: Antifungal activity against Aspergillus fumigatus after 72 hrs by agar well diffusion method; outline: as §2

MIC [7]	MIC [8]	MIC [9]	MIC [10]	MIC [11]	MIC [12]	Structure (SMILES)	zone of inhibition at 100 µg/mL [1]	zone of inhibition at 100 µg/mL [2]	zone of inhibition at 100 µg/mL [3]	zone of inhibition at 100 µg/mL [4]	zone of inhibition at 100 µg/mL [5]	zone of inhibition at 100 µg/mL [6]
1 µg/mL (≈ 2.36 µM)	1 µg/mL (≈ 2.36 µM)	2 µg/mL (≈ 4.72 µM)	1.5 µg/mL (≈ 3.54 µM)	3 µg/mL (≈ 7.08 µM)	4 µg/mL (≈ 9.44 µM)	N#CSc1c(-c2ccc(Cl)cc2)nc2sc(Cc3noc4ccccc34)nn12	18 mm	17 mm	16 mm	19 mm	15 mm	11 mm
1.5 µg/mL (≈ 3.49 µM)	1.5 µg/mL (≈ 3.49 µM)	3 µg/mL (≈ 6.99 µM)	2.5 µg/mL (≈ 5.82 µM)	3 µg/mL (≈ 6.99 µM)	3.5 µg/mL (≈ 8.15 µM)	O=Nc1c(-c2cc3ccccc3oc2=O)nc2sc(Cc3noc4ccccc34)nn12	14 mm	15 mm	12 mm	14 mm	15 mm	12 mm
2 µg/mL (≈ 4.6 µM)	2.5 µg/mL (≈ 5.75 µM)	4 µg/mL (≈ 9.21 µM)	3 µg/mL (≈ 6.91 µM)	3.5 µg/mL (≈ 8.06 µM)	3.5 µg/mL (≈ 8.06 µM)	N#CSc1c(-c2ccc([N+](=O)[O-])cc2)nc2sc(Cc3noc4ccccc34)nn12	9 mm	8 mm	7 mm	10 mm	11 mm	9 mm
2 µg/mL (≈ 4.77 µM)	1 µg/mL (≈ 2.38 µM)	3 µg/mL (≈ 7.15 µM)	1.5 µg/mL (≈ 3.58 µM)	2.5 µg/mL (≈ 5.96 µM)	2.5 µg/mL (≈ 5.96 µM)	COc1ccc(-c2nc3sc(Cc4noc5ccccc45)nn3c2SC#N)cc1	9 mm	15 mm	13 mm	19 mm	20 mm	16 mm
1.5 µg/mL (≈ 3.85 µM)	1.5 µg/mL (≈ 3.85 µM)	3 µg/mL (≈ 7.7 µM)	2 µg/mL (≈ 5.14 µM)	3.5 µg/mL (≈ 8.99 µM)	2.5 µg/mL (≈ 6.42 µM)	N#CSc1c(-c2ccccc2)nc2sc(Cc3noc4ccccc34)nn12	16 mm	14 mm	12 mm	17 mm	12 mm	15 mm
1.5 µg/mL (≈ 3.83 µM)	3 µg/mL (≈ 7.66 µM)	2 µg/mL (≈ 5.11 µM)	3.5 µg/mL (≈ 8.94 µM)	3 µg/mL (≈ 7.66 µM)	4 µg/mL (≈ 10.2 µM)	COc1ccc(-c2nc3sc(Cc4noc5ccccc45)nn3c2N=O)cc1	13 mm	11 mm	16 mm	8 mm	14 mm	10 mm
1.5 µg/mL (≈ 3.2 µM)	2 µg/mL (≈ 4.27 µM)	2 µg/mL (≈ 4.27 µM)	2 µg/mL (≈ 4.27 µM)	3 µg/mL (≈ 6.41 µM)	4 µg/mL (≈ 8.54 µM)	N#CSc1c(-c2ccc(Br)cc2)nc2sc(Cc3noc4ccccc34)nn12	12 mm	14 mm	15 mm	18 mm	14 mm	12 mm
1.5 µg/mL (≈ 3.28 µM)	1 µg/mL (≈ 2.19 µM)	3.5 µg/mL (≈ 7.65 µM)	2 µg/mL (≈ 4.37 µM)	3.5 µg/mL (≈ 7.65 µM)	2 µg/mL (≈ 4.37 µM)	N#CSc1c(-c2cc3ccccc3oc2=O)nc2sc(Cc3noc4ccccc34)nn12	14 mm	15 mm	14 mm	16 mm	12 mm	19 mm
1 µg/mL (≈ 2.27 µM)	2.5 µg/mL (≈ 5.68 µM)	2 µg/mL (≈ 4.54 µM)	3 µg/mL (≈ 6.81 µM)	2.5 µg/mL (≈ 5.68 µM)	2.5 µg/mL (≈ 5.68 µM)	O=Nc1c(-c2ccc(Br)cc2)nc2sc(Cc3noc4ccccc34)nn12	16 mm	12 mm	14 mm	12 mm	17 mm	15 mm

Source: ChEMBL document CHEMBL1152495, “Synthesis and antimicrobial studies of novel methylene bridged benzisoxazolyl imidazo[2,1-b][1,3,4]thiadiazole derivatives” (2009)
